16 compounds from ChEMBL document CHEMBL2311346, “An unprecedented reversible mode of action of β-lactams for the inhibition of human fatty acid amide hydrolase (hFAAH)” (Eur J Med Chem, 2013) can be followed below.

Test [1] has as its target T1, Fatty-acid amide hydrolase 1 (Homo sapiens, UniProt O00519).
T1 sequence (O00519 whole entry): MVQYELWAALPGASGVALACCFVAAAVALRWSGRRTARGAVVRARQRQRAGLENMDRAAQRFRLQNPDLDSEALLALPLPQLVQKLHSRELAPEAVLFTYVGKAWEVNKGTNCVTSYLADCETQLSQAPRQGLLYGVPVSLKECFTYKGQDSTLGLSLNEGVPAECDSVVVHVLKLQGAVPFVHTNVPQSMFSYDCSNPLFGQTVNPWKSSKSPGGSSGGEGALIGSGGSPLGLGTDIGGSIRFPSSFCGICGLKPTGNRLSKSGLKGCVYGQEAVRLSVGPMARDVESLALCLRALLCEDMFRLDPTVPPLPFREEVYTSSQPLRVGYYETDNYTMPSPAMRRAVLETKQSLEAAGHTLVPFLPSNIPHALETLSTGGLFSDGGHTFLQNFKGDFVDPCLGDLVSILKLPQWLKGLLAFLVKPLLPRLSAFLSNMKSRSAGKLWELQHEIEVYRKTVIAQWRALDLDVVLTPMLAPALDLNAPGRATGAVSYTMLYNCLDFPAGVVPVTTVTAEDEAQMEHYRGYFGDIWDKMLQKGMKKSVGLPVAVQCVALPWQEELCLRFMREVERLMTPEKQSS
Nature of the test: Inhibition of human recombinant FAAH-mediated [3H]AEA hydrolysis after 10 mins by liquid scintillation assay. Put shortly:
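Human recombinant FAAH in 10 mM Tris–HCl, 1 mM EDTA, 0.1% BSA, pH 7.4, with compound in DMSO (DMSO controls) and [3H]-AEA (2 µM final), 37 °C for 10 min. Ice-cold chloroform/methanol stop, centrifugation, [3H]-ethanolamine in upper methanol/buffer phase counted by scintillation. Buffer-only blank subtracted; IC50 from three independent experiments.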

For test [2], the target named is T2, Fatty-acid amide hydrolase 1 (Homo sapiens) (UniProt O00519).
T2 sequence (whole entry): T1 sequence (O00519 whole entry)
Nature of the test: Irreversible inhibition of human recombinant FAAH using [3H]AEA as substrate incubated up to 90 mins by compound dilution method.

A further test has as its target T3, Monoglyceride lipase (Homo sapiens, UniProt Q99685).
T3 sequence (Q99685 whole entry): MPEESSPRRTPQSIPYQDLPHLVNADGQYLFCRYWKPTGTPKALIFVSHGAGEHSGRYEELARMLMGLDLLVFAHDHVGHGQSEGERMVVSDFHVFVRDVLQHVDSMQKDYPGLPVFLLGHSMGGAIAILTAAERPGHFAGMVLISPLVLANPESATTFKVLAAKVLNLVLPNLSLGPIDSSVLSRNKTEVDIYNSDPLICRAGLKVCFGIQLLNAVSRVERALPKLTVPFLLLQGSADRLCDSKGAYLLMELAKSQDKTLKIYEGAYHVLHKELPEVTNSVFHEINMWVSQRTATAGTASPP
Nature of the test: Inhibition of human recombinant MAGL using [3H]-2-OG as substrate incubated for 30 mins at room temperature followed by incubation at 37 degC for 10 mins by liquid scintillation assay. In outline: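 Purified human recombinant MAGL in 10 mM Tris–HCl, 1 mM EDTA, 0.1% BSA, pH 8.0, with compound in DMSO (DMSO controls) and [3H]-2-OG (2 µM final). Preincubated 20 °C for 30 min, then 37 °C for 10 min. Ice-cold chloroform/methanol stop; lower chloroform phase counted by liquid scintillation; buffer-only blank subtracted.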

The species entered for a further test is Homo sapiens. Nature of the test: Selectivity ratio of IC50 for human recombinant MAGL to IC50 for human recombinant FAAH.
For test [3], the target named is T2, Fatty-acid amide hydrolase 1 (Homo sapiens). Kind of test: Competitive reversible inhibition of human recombinant FAAH using [3H]AEA as substrate incubated up to 90 mins by compound dilution method. In outline: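 Wash-out: human recombinant FAAH (27.5 µg) preincubated 1 h at room temperature with inhibitor or DMSO in 15 µL, at concentrations inhibiting before but not after dilution; diluted 100-fold in assay buffer. Aliquots taken at 0, 30 and 90 min post-dilution, given [3H]-AEA (2 µM final), 37 °C for 30 min; stopped with chloroform/methanol; aqueous phase counted; buffer blank subtracted.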

Test [4] concerns the target T4, Monoglyceride lipase (Homo sapiens) (UniProt Q99685).
T4 sequence (whole entry): T3 sequence (Q99685 whole entry)
Nature of the test: Inhibition of human recombinant MAGL using [3H]-2-OG as substrate at 1 mM incubated for 30 mins at room temperature followed by incubation at 37 degC for 10 mins by liquid scintillation assay.

Structures are written as SMILES. Activity calls are given as the source filed them. No cut-off for these calls is given here.

What is called IC50 is the concentration that inhibits the measured activity by half. As for `C=CCCC(=O)N1C[C@@H]([C@@H](C)OC(=O)COCc2ccccc2)C1=O`, the IC50 in test [1] was determined as 30.9 nM.
Same read-out and setting: next, `C=CCOC(=O)N1C[C@@H]([C@@H](C)OC(=O)COCc2ccccc2)C1=O`: 30.1 nM.
Consider `NC(=O)c1cccc(-c2cccc(OC(=O)NC3CCCCC3)c2)c1`, for which the inhibition result in test [2] is “Active”.
With `C=CCNC(=S)N1C[C@@H]([C@@H](C)OC(=O)COCc2ccccc2)C1=O`, the IC50 on Monoglyceride lipase came to 122000 nM; in test [1] it was 1040 nM.
For the compound `C=CCCC(=O)N1C[C@@H]([C@@H](C)OC(=O)CCCc2ccccc2)C1=O`, the IC50 at Monoglyceride lipase was determined as 4060 nM.
As for `C=CCNC(=O)N1C[C@@H]([C@@H](C)OC(=O)CCCc2ccccc2)C1=O`, the Ratio IC50 in the test filed under Homo sapiens was found to be 18000. Further, the concentration for half-maximal inhibition (IC50) was 98400 nM on Monoglyceride lipase and 5.56 nM in test [1].
Consider `O=C(CCCCCCc1ccccc1)c1nc2ncccc2o1`, for which, in test [3], the inhibition result was “Active”.
As for `C=CCNC(=O)N1C[C@@H]([C@@H](C)OC(=O)NCCc2ccccc2)C1=O`, the IC50 in test [1] was determined as 28.6 nM.
For `C=CCNC(=S)N1C[C@@H]([C@@H](C)OC(=O)CCCc2ccccc2)C1=O`, the inhibition (INH) in test [4] came to 60%. Moreover, in test [1], the IC50 was found to be 146 nM.
Turning to `C=CCOC(=O)N1C[C@@H]([C@@H](C)OC(=O)CCCc2ccccc2)C1=O`, the inhibition result in test [3] is “Active”. Moreover, in the test filed under Homo sapiens, the Ratio IC50 was determined as 2800. For the same compound, the half-maximal inhibitory concentration (IC50) was determined as 10300 nM at Monoglyceride lipase and 3.65 nM in test [1].
For `C=CCNC(=S)N1C[C@@H]([C@@H](C)OC(=O)NCCc2ccccc2)C1=O`, in test [4], the inhibition (INH) came to 25%. In addition, the half-inhibitory concentration (IC50) in test [1] was determined as 959 nM.
With `C=CCOC(=O)N1C[C@@H]([C@@H](C)OC(=O)NCCc2ccccc2)C1=O`, the half-maximal inhibitory concentration (IC50) in test [1] is 12.1 nM.
As for `C=CCCC(=O)N1C[C@@H]([C@@H](C)OC(=O)CCCc2ccncc2)C1=O`, the IC50 in test [1] worked out at 310 nM.
Consider `C=CCNC(=O)N1C[C@@H]([C@@H](C)OC(=O)COCc2ccccc2)C1=O`, for which the IC50 on Monoglyceride lipase was found to be 56800 nM; in test [1], 70.9 nM.
For `CCCSC(=O)N1C[C@@H]([C@@H](C)OC(=O)CCCc2ccccc2)C1=O`, in test [3], the inhibition entry was “Active”. In addition, the IC50 on Monoglyceride lipase amounted to 19000 nM; in test [1], 12.1 nM.
For the compound `C=CCCC(=O)N1C[C@@H]([C@@H](C)OC(=O)NCCc2ccccc2)C1=O`, the IC50 in test [1] was 33.2 nM.
